Assay [1] can be described thus: Oxytocic activity in Sherman albino rat uterus assessed as contraction. In kind it is functional.
The subject of assay [2] is Rattus norvegicus. The experiment in a line: Antidiuretic activity in sc dosed Brattleboro rat hereditary hypothalamic diabetes insipidus model measured over 6 hrs. It is filed as functional, Urine. In short, it runs like this:
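Brattleboro rats with hereditary hypothalamic diabetes insipidus received a single sc injection of 100 ng/kg. Inhibition of diuresis was followed over time to record its duration.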

The test system of assay [3] is Rattus norvegicus. The experiment in a line: Ratio of dPVDAVP to compound for antidiuretic activity in sc dosed Brattleboro rat hereditary hypothalamic diabetes insipidus model.
The test system of assay [4] is Rattus norvegicus. The experiment in a line: Antidiuretic activity in Brattleboro rat hereditary hypothalamic diabetes insipidus model at 100 ug/kg, sc measured over 1.7 hrs. In kind it is functional, organism-based. As to conditions: Urine. The method, boiled down:
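Single subcutaneous injection into Brattleboro rats with hereditary hypothalamic diabetes insipidus. The value recorded is the duration, in hours, for which diuresis was inhibited (antidiuresis) after dosing.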

Assay [5] is described as follows: Antioxytocic activity in Sherman albino rat uterus assessed as inhibition of oxytocin-induced contraction. In kind it is functional, tissue-based. In short, it runs like this: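 Isolated rat uterus in magnesium-free van Dyke-Hastings solution. The antagonist was added to the bath immediately before injection of agonist (USP Posterior Pituitary Reference Standard). pA2 was calculated per Schild as the −log molar antagonist concentration reducing the response to 2X units of agonist to that of X units. A pA2 was computed per assay group and reported as mean ± SE.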

For assay [6], the system named is Rattus norvegicus. Description: Antivasopressor activity in iv dosed phenoxybenzamine-treated rat assessed as inhibition of lysine-vasopressin-induced vasopressor response. It is filed as functional, organism-based. As to conditions: read-out: pA2 (converted). The method, boiled down: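 Urethane-anesthetized, phenoxybenzamine-treated rats as in the standard rat vasopressor assay. The antagonist was given iv immediately before iv injection of agonist standard, with LVP as agonist. pA2 is the −log molar antagonist concentration halving the effect of a doubled agonist dose. Peptide was assumed uniformly distributed in blood volume. pA2 was computed per assay group and reported as mean ± SE.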

Assay [7] concerns Rattus norvegicus. Description: Antivasopressor activity in phenoxybenzamine-treated rat assessed as inhibition of arginine-vasopressin-induced vasopressor response at 10 ug/kg, iv measured for >= 2.5 hrs. In kind it is functional, organism-based. The method, boiled down: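 Rats received a single iv injection of 10 μg/kg antagonist. Vasopressor responses to AVP challenges of 10-40 mU/kg (about 25-100 ng/kg) were then followed. The duration of inhibition was recorded as an average period.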

In assay [8] the test system is Rattus norvegicus. The experiment in a line: Antidiuretic antagonist activity in sc dosed Brattleboro rat hereditary hypothalamic diabetes insipidus model. In kind it is functional, organism-based. Conditions: Urine.
For assay [9], the species on record is Rattus norvegicus. Description: Antivasopressor activity in phenoxybenzamine-treated rat assessed as inhibition of angiotensin 2-induced vasopressor response. In kind it is functional, organism-based.
Assay [10] is filed under the species Rattus norvegicus. Description: Antivasopressor activity in phenoxybenzamine-treated rat assessed as inhibition of norepinephrine-induced vasopressor response. It is filed as functional, organism-based.
The test system of assay [11] is Rattus norvegicus. The experiment in a line: Antidiuretic activity in sc dosed Brattleboro rat hereditary hypothalamic diabetes insipidus model. It is filed as functional, organism-based. Conditions: Urine.

The source made the active and inactive calls. The calls are words filed in the database; no cut-off is given here. Starred links: 1 amine or outer side, 2 acyl side, 3 side chain; linkers in the order of their positions; H or OH if unused. Positions of bridges follow the written chain, without caps; N, C: chain ends. Non-standard residues stand in square brackets, D forms with d. Residues, ends and D or L forms follow the SMILES beside them. X2 = CCC(CC)(CC(=O)[*:1])S[*:2]; X1 = CC(C)(CC(=O)[*:1])S[*:2]; Mpa = O=C(O)CCS

Regarding `CC(C)[C@@H]1NC(=O)[C@H](Cc2ccccc2)NC(=O)[C@H](Cc2ccc(O)cc2)NC(=O)CCSSC[C@@H](C(=O)N2CCC[C@H]2C(=O)N[C@H](CCCNC(=N)N)C(=O)NCC(N)=O)NC(=O)[C@H](CC(N)=O)NC1=O` ([Mpa]YFVNCP[dR]G-NH2; disulfide 1-6), the Activity is reported as 8 U/mg in assay [1] and 1230 U/mg in [2]. For the same compound, the Ratio in assay [3] is reported as 10.

For `N=C(N)NCCC[C@H](NC(=O)[C@@H]1CCCN1C(=O)[C@@H]1CSSC[C@H](N)C(=O)N[C@@H](Cc2ccc(O)cc2)C(=O)N[C@@H](Cc2ccccc2)C(=O)N[C@@H](CCC(N)=O)C(=O)N[C@@H](CC(N)=O)C(=O)N1)C(=O)NCC(N)=O`, in [4], the outcome was Active.

As usually defined, the pA2 is a measure of antagonist potency on a negative log scale. Consider `CCC1(CC)CC(=O)N[C@@H](Cc2ccc(O)cc2)C(=O)N[C@@H](Cc2ccccc2)C(=O)N[C@@H](CCC(N)=O)C(=O)N[C@@H](CC(N)=O)C(=O)N[C@H](C(=O)N2CCC[C@H]2C(=O)N[C@@H](CCCCN)C(=O)NCC(N)=O)CSS1` (YFQNCPKG-NH2; linker N-5 via X2), for which the pA2 in assay [5] was determined as 6.84. For the same compound, the Kb in [6] is 70.8 nM.

Regarding `CC(C)[C@@H]1NC(=O)[C@H](Cc2ccccc2)NC(=O)[C@H](Cc2ccc(O)cc2)NC(=O)CC(C)(C)SSC[C@@H](C(=O)N2CCC[C@H]2C(=O)N[C@H](CCCNC(=N)N)C(=O)NCC(N)=O)NC(=O)[C@H](CC(N)=O)NC1=O` (YFVNCP[dR]G-NH2; linker N-5 via X1), the inhibition entry in assay [7] was “Active”. Moreover, in assay [8], the outcome was inactive. In addition, the Activity in assay [2] amounted to 123 U/mg. In addition, in [5], the pA2 is listed as 7.23. The inhibition result in assay [9] and in assay [10] was “inactive” throughout. For the same compound, the result in [11] was Active.
